Measurements: ChEMBL document CHEMBL1156597, “Structure-activity relationship of kahalalide F synthetic analogues” (J Med Chem, 2008)

What was measured:
[1] = test system: LNCaP; test: Cytotoxicity against human LNcaP cells after 48 hrs by SRB assay; assay type: functional; settings: for CC50: read-out: LC50 (the source's name)
Summary of the method: (§1)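 Cells grown in RPMI 1640 with 10% FBS and penicillin/streptomycin at 37 °C and 5% CO₂, trypsinized, then seeded at 5 × 10³/well. After 18 h drug-free attachment, samples in DMSO/EtOH/PBS (0.5:0.5:99) were added for 48 h continuous exposure. Cells were fixed with cold TCA (1 h, 4 °C) and stained with SRB (10 min). Tris-solubilized stain read at 490 nm. Triplicate wells, mean ± SD; GI₅₀ derived.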

[2] = test system: A549; test: Cytotoxicity against human A549 cells after 48 hrs by SRB assay; assay type: functional, cell-based; settings: Homo sapiens, A549, 48 h; summary of the method: as §1
[3] = test system: PANC-1; test: Cytotoxicity against human PANC1 cells after 48 hrs by SRB assay; assay type: functional; settings: PANC-1, 48 h; for CC50: read-out: LC50 (the source's name); summary of the method: as §1
[4] = test system: SK-BR-3; test: Cytotoxicity against human SKBR3 cells after 48 hrs by SRB assay; assay type: functional; settings: SK-BR-3, 48 h; for CC50: read-out: LC50 (the source's name); summary of the method: as §1
[5] = test system: HT-29; test: Cytotoxicity against human HT29 cells after 48 hrs by SRB assay; assay type: functional, cell-based; settings: Homo sapiens, HT-29, 48 h; for CC50: read-out: LC50 (the source's name); summary of the method: as §1
[6] = test system: LoVo; test: Cytotoxicity against human LoVo cells after 48 hrs by SRB assay; assay type: functional; settings: for CC50: read-out: LC50 (the source's name)
[7] = Cytotoxicity against human IGROV cells after 48 hrs by SRB assay; assay type: functional; settings: for CC50: read-out: LC50 (the source's name); summary of the method: as §1
[8] = test system: K562; test: Cytotoxicity against human K562 cells after 48 hrs by SRB assay; assay type: functional; settings: K562, 48 h; for CC50: read-out: LC50 (the source's name); summary of the method: as §1
[9] = test system: SK-MEL-28; test: Cytotoxicity against human SK-MEL-28 cells after 48 hrs by SRB assay; assay type: functional, cell-based; settings: Homo sapiens, SK-MEL-28, 48 h; for CC50: read-out: LC50 (the source's name); summary of the method: as §1
[10] = test system: DU-145; test: Cytotoxicity against human DU145 cells after 48 hrs by SRB assay; assay type: functional, cell-based; settings: Homo sapiens, DU-145, 48 h; for CC50: read-out: LC50 (the source's name); summary of the method: as §1
[11] = test system: LoVo; test: Cytotoxicity against human doxorubicin resistant LoVo cells after 48 hrs by SRB assay; assay type: functional; settings: for CC50: read-out: LC50 (the source's name); summary of the method: as §1
[12] = Cytotoxicity against human HeLa-APL cells after 48 hrs by SRB assay; assay type: functional; summary of the method: as §1
[13] = Cytotoxicity against human IGROV-ET cells after 48 hrs by SRB assay; assay type: functional; settings: for CC50: read-out: LC50 (the source's name); summary of the method: as §1
[14] = test system: HeLa; test: Cytotoxicity against human HeLa cells after 48 hrs by SRB assay; assay type: functional; settings: for CC50: read-out: LC50 (the source's name); summary of the method: as §1

SMILES | CC50 [1] [µM] | LC50 [2] [µM] | GI50 ([2]; read-out: GI50) [µM] | GI50 [3] [µM] | TGI [3] [µM] | CC50 [3] [µM] | CC50 [4] [µM] | CC50 [5] [µM] | GI50 [6] [µM] | TGI [6] [µM] | CC50 [6] [µM] | CC50 [7] [µM] | CC50 [8] [µM] | GI50 ([9]; read-out: GI50) [µM] | CC50 [9] [µM] | CC50 [10] [µM] | CC50 [11] [µM] | LC50 (concentration giving 50% net cell kill) [12] [µM] | CC50 [13] [µM] | CC50 [14] [µM] | other results
C/C=C1\NC(=O)[C@H](Cc2ccccc2)NC(=O)[C@@H](C(C)C)NC(=O)[C@@H]([C@H](C)CC)NC(=O)[C@H](NC(=O)[C@H](NC(=O)[C@H](CCCN)NC(=O)[C@H]2CCCN2C(=O)[C@H](NC(=O)[C@@H](NC(=O)[C@@H](NC(=O)[C@H](NC(=O)CCCCCCCCCC)C(C)C)[C@@H](C)O)C(C)C)C(C)C)[C@H](C)CC)[C@H](C)OC(=O)[C@H](C(C)C)NC1=O | 0.72 | 0.456 | 0.16 | 1.63 | 1.54 | 1.44 | 0.0736 | 0.201 | 0.287 | 0.319 | 0.352 | 0.196 | 1.17 | 0.193 | 0.561 | 0.26 | 0.265 | 0.76 | 0.318 | 0.12 | GI50 [1]: 0.423 µM; TGI [1]: 0.586 µM; GI50 [2]: 0.186 µM; GI50 [4]: 0.0699 µM; GI50 ([4]; read-out: GI50): 0.0614 µM; GI50 [5]: 0.371 µM; TGI [5]: 0.354 µM; GI50 [7]: 0.146 µM; GI50 ([7]; read-out: GI50): 0.218 µM; GI50 [9]: 0.251 µM; GI50 [10]: 0.188 µM; GI50 ([10]; read-out: GI50): 0.183 µM; GI50 [11]: 0.0962 µM; TGI [11]: 0.189 µM; GI50 [12]: 0.237 µM; TGI [12]: 0.399 µM; GI50 [13]: 0.218 µM; GI50 ([13]; read-out: GI50): 0.166 µM; GI50 [14]: 0.139 µM; TGI [14]: 0.129 µM
C/C=C1\NC(=O)[C@H](Cc2ccccc2)NC(=O)[C@@H](C(C)C)NC(=O)[C@@H]([C@H](C)CC)NC(=O)[C@H](NC(=O)[C@H](NC(=O)[C@H](CCCN)NC(=O)[C@H]2CCCN2C(=O)[C@H](NC(=O)[C@@H](NC(=O)[C@H](CC(C)C)NC(=O)[C@H](NC(=O)CCCC(C)C)C(C)C)C(C)C)C(C)C)[C@H](C)CC)[C@H](C)OC(=O)[C@H](C(C)C)NC1=O | 0.879 | 5.28 | 0.637 | 1.11 | 1.28 | 1.76 | 0.36 | 0.442 | 0.417 | 0.459 | 0.331 | 0.489 | 1.63 | 1.27 | 1.14 | 0.944 | 0.256 | 0.89 | 0.538 | 0.983 | GI50 [1]: 1.05 µM; TGI [1]: 0.964 µM; GI50 [2]: 0.602 µM; TGI [4]: 0.466 µM; GI50 ([4]; read-out: GI50): 0.428 µM; GI50 [7]: 0.566 µM; GI50 ([7]; read-out: GI50): 0.637 µM; GI50 [8]: 0.542 µM; TGI [8]: 0.926 µM; TGI [9]: 1.21 µM; GI50 [10]: 0.949 µM; GI50 ([10]; read-out: GI50): 0.959 µM; GI50 [11]: 0.28 µM; TGI [11]: 0.244 µM; GI50 [12]: 1.17 µM; TGI [12]: 1.02 µM; GI50 [13]: 0.583 µM; GI50 ([13]; read-out: GI50): 0.754 µM; GI50 [14]: 1.06 µM; TGI [14]: 1.02 µM
C/C=C1\NC(=O)[C@H](Cc2ccccc2)NC(=O)[C@@H](CCC2CCCCC2)NC(=O)[C@@H](CCC2CCCCC2)NC(=O)[C@H](NC(=O)[C@@H](CCC2CCCCC2)NC(=O)[C@H](CCCN)NC(=O)[C@H]2CCCN2C(=O)[C@H](NC(=O)[C@@H](NC(=O)[C@@H](NC(=O)[C@H](NC(=O)CCCC(C)C)C(C)C)[C@@H](C)O)C(C)C)C(C)C)[C@H](C)OC(=O)[C@H](C(C)C)NC1=O | 0.633 | 0.222 | 0.161 | 1.32 | 1.38 | 1.45 | 0.0878 | 0.32 | 0.282 | 0.274 | 0.264 | 0.161 | 0.98 | 0.174 | 0.144 | 0.104 | 0.0274 | 0.573 | 0.055 | 0.586 | GI50 [1]: 0.304 µM; TGI [1]: 0.415 µM; GI50 [2]: 0.173 µM; TGI [4]: 0.201 µM; GI50 ([4]; read-out: GI50): 0.249 µM; GI50 [5]: 0.359 µM; TGI [5]: 0.339 µM; GI50 [7]: 0.139 µM; GI50 ([7]; read-out: GI50): 0.214 µM; GI50 [8]: 0.363 µM; TGI [8]: 0.63 µM; GI50 [9]: 0.159 µM; GI50 [10]: 0.125 µM; GI50 ([10]; read-out: GI50): 0.148 µM; GI50 [12]: 0.233 µM; TGI [12]: 3.4 µM; GI50 [13]: 0.227 µM; GI50 ([13]; read-out: GI50): 0.255 µM; GI50 [14]: 0.255 µM; TGI [14]: 0.361 µM
C/C=C1\NC(=O)[C@H](Cc2ccccc2)NC(=O)[C@@H](C(C)C)NC(=O)[C@@H]([C@H](C)CC)NC(=O)[C@H](NC(=O)[C@H](NC(=O)[C@H](CCCNC(=O)CCCC[C@@H]2SC[C@@H]3NC(=O)N[C@@H]32)NC(=O)[C@H]2CCCN2C(=O)[C@H](NC(=O)[C@@H](NC(=O)[C@@H](NC(=O)[C@H](NC(=O)CCCC(C)C)C(C)C)[C@@H](C)O)C(C)C)C(C)C)[C@H](C)CC)[C@H](C)OC(=O)[C@H](C(C)C)NC1=O | 0.805 | 0.128 |  | 1.99 | 2.36 | 2.01 | 0.0905 | 0.164 | 0.317 | 0.303 | 0.288 | 0.342 | 1.68 | 0.959 | 0.974 | 0.814 | 2.18 | 0.996 | 0.385 | 0.716 | GI50 [1]: 0.816 µM; TGI [1]: 0.81 µM; TGI [4]: 0.267 µM; GI50 ([4]; read-out: GI50): 0.322 µM; GI50 [5]: 0.362 µM; TGI [5]: 0.316 µM; GI50 [7]: 0.351 µM; GI50 ([7]; read-out: GI50): 0.369 µM; GI50 [9]: 0.974 µM; GI50 [10]: 0.836 µM; GI50 ([10]; read-out: GI50): 0.854 µM; GI50 [11]: 0.328 µM; TGI [11]: 0.354 µM; GI50 [12]: 0.985 µM; TGI [12]: 0.989 µM; GI50 [13]: 0.488 µM; GI50 ([13]; read-out: GI50): 0.618 µM; GI50 [14]: 0.382 µM; TGI [14]: 0.58 µM
C/C=C1\NC(=O)[C@H](Cc2ccccc2)NC(=O)[C@@H](C(C)C)NC(=O)[C@@H]([C@H](C)CC)NC(=O)[C@H](NC(=O)[C@H](NC(=O)[C@H](CCCN)NC(=O)[C@H]2CCCN2C(=O)[C@H](NC(=O)[C@@H](NC(=O)[C@@H]2CCCN2C(=O)[C@H](NC(=O)CCCC(C)C)C(C)C)C(C)C)C(C)C)[C@H](C)CC)[C@H](C)OC(=O)[C@H](C(C)C)NC1=O | 0.982 | 4.69 | 1.61 | 5.14 | 4.52 | 2.28 | 0.302 | 4.31 | 4.66 | 4.05 | 3.38 | 0.585 | 1.92 | 2.44 | 1.67 | 1.43 | 0.396 | 0.934 | 0.92 | 0.967 | TGI [2]: 1.53 µM; GI50 [5]: 4.63 µM; TGI [5]: 4.48 µM; GI50 [7]: 0.28 µM; GI50 ([7]; read-out: GI50): 4.52 µM; GI50 [8]: 1.48 µM; TGI [8]: 1.69 µM; TGI [9]: 2.33 µM; GI50 [11]: 2.86 µM; TGI [11]: 2.33 µM
C/C=C1\NC(=O)[C@H](Cc2ccccc2)NC(=O)[C@@H](C(C)C)NC(=O)[C@@H]([C@H](C)CC)NC(=O)[C@H](NC(=O)[C@H](NC(=O)[C@H](CCCN)NC(=O)[C@H]2CCCN2C(=O)[C@H](NC(=O)[C@H](CCC2CCCCC2)NC(=O)[C@@H](NC(=O)[C@@H](CC2CCCCC2)NC(=O)CCCC(C)C)[C@@H](C)O)C(C)C)[C@H](C)CC)[C@H](C)OC(=O)[C@H](C(C)C)NC1=O | 1.38 | 1.67 | 3.6 |  |  | 1.64 | 0.703 | 2.49 | 2.81 | 3.01 | 3.22 | 7.3 | 1.79 | 3.18 | 1.49 | 1.35 | 9.67 | 1.66 | 0.968 | 1.77 | TGI [2]: 3.24 µM; TGI [4]: 1.69 µM; GI50 ([4]; read-out: GI50): 2.06 µM; GI50 [5]: 2.9 µM; TGI [5]: 2.7 µM; GI50 [8]: 1.79 µM; TGI [8]: 1.79 µM; TGI [9]: 3.09 µM; TGI [10]: 2.55 µM; GI50 ([10]; read-out: GI50): 3.3 µM; GI50 [11]: 1.21 µM; TGI [11]: 1.53 µM; GI50 [12]: 4.34 µM; TGI [12]: 3.5 µM; GI50 [14]: 2.95 µM; TGI [14]: 3.51 µM
